The target of assay [1] is T1, Melatonin receptor type 1B (Homo sapiens) (UniProt P49286).
T1 sequence (whole entry): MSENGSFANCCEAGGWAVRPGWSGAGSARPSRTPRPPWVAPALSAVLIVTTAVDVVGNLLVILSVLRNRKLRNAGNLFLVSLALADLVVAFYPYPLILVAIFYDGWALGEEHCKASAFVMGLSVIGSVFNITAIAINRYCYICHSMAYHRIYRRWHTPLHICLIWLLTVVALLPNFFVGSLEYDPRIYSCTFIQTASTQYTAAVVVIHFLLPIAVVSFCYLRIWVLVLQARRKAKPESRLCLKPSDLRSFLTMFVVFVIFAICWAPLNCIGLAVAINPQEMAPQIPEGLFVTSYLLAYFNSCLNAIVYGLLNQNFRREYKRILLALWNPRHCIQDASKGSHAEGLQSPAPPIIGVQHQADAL
The experiment in a line: Antagonist potency determined against 3 nM melatonin for Melatonin receptor type 1B. It is filed as functional. In short, it runs like this: (§1)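 Antagonist mode of [³⁵S]GTPγS binding on membranes (20 µg/mL) of CHO cells stably expressing human MT₁ or MT₂. […] Incubation 1 h at room temperature, GF/B filtration. Nonspecific binding with 10 µM GTPγS.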

The target of assay [2] is T2, Melatonin receptor type 1A (Homo sapiens, UniProt P48039). Kind of assay: Intrinsic activity evaluated on [35S]GTP -gamma-S binding in Chinese hamster ovarian (CHO) cells, stably expressing human Melatonin receptor type 1A. The class given is functional, cell-based.
The target of assay [3] is T3, Melatonin receptor type 1B (Homo sapiens, UniProt P49286).
T3 sequence (P49286 whole entry): T1 sequence (whole entry)
Kind of assay: Binding affinity on human melatonin receptor type 1B stably transfected in human embryonic kidney (HEK 293) cells using 2-[125I]iodomelatonin as radioligand. The class given is cell-based, HEK293.

For assay [4], the target named is T3, Melatonin receptor type 1B. The experiment in a line: Intrinsic activity at human Melatonin receptor type 1B evaluated on [35S]GTP-gamma-S, binding in Chinese hamster ovarian (CHO) cells. The class given is functional, cell-based.
The target in assay [5] is T2, Melatonin receptor type 1A. Kind of assay: Antagonist potency determined against 30 nM melatonin for Melatonin receptor type 1A. It is filed as functional. The procedure, abridged: as §1
For assay [6], the target named is T2, Melatonin receptor type 1A. Kind of assay: Binding affinity on human melatonin receptor type 1A stably transfected in human embryonic kidney (HEK 293) using 2-[125I]iodomelatonin as radioligand. The class given is cell-based, HEK293.
Assay [7] deals with T2, Melatonin receptor type 1A. The experiment in a line: Intrinsic activity of Melatonin receptor type 1A evaluated on [35S]GTP-gamma-S, binding in Chinese hamster ovarian (CHO) cells. The class given is functional, cell-based. On the technique in general: Binding of GTPγS marks nucleotide exchange on a G protein.

Each structure is given as a SMILES string. Some results are limits rather than exact numbers.

T2 sequence (P48039 whole entry): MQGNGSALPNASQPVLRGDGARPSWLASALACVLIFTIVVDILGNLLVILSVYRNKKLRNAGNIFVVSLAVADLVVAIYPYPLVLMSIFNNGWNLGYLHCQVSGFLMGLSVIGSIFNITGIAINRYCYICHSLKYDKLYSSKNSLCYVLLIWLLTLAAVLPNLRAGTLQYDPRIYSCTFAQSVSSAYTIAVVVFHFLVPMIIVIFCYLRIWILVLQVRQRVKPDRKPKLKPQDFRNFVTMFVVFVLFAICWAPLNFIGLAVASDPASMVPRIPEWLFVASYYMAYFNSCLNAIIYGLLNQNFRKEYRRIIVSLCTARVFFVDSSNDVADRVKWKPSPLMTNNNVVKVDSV

Consider `COc1ccc2oc(Cc3ccccc3)c(CCNC(C)=O)c2c1`, for which, in assay [1], the Kb – broadly, the equilibrium dissociation constant of an antagonist, usually derived from a functional assay – is 0.21 nM. Further, the half-maximal effective concentration (EC50) (in general, the concentration giving half of the maximal effect) is 21 nM in assay [2] and > 10000 nM in assay [4]. For the same molecule, affinity in assay [3] was put at a Ki of 0.05 nM.

Regarding `COc1ccc(Cc2oc3ccc(OC)cc3c2CCNC(C)=O)cc1`, the Kb was 0.42 nM in assay [1] and 35 nM in assay [5]. Also, the half-maximal effective concentration (EC50) in assay [2] and in assay [4] was > 10000 nM in each case. Also, the Ki – broadly, the equilibrium dissociation constant of an inhibitor or competing ligand from its target – in assay [3] stood at 0.5 nM; in assay [6], 24 nM.

With `COc1ccc2oc(Cc3cccc(C(F)(F)F)c3)c(CCNC(C)=O)c2c1`, the Kb in assay [1] turned out to be 2.4 nM; in assay [5], 89 nM. The concentration for a half-maximal effect (EC50) in assay [7] was > 10000 nM; in assay [4] it was 1.26 nM. The Ki is 1.17 nM in assay [3] and 80 nM in assay [6].

`C=CCC(=O)NCCc1c(Cc2ccccc2)oc2ccc(OC)cc12` came in with a Kb in assay [1] of 0.16 nM. In addition, the values for the EC50 in assay [2] and in assay [4] were 25 nM and 0.17 nM, respectively. The Ki in assay [3] came out at 0.06 nM; in assay [6], 3.51 nM.

On to `CCc1ccc2oc(Cc3ccccc3)c(CCNC(C)=O)c2c1`, for which the figures for the Ki in assay [3] and in assay [6] were 8.25 nM and 64.4 nM, respectively.

Turning to `COc1ccc2oc(-c3ccccc3)c(CCNC(C)=O)c2c1`, the figures for the EC50 in assay [2] and in assay [4] were 0.17 nM and 0.096 nM, respectively. The Ki in assay [3] is 0.02 nM; in assay [6], 0.01 nM.

On to `COc1ccc2oc(CC3CCCCC3)c(CCNC(C)=O)c2c1`, for which the Kb in assay [1] worked out at 7 nM; in assay [5], 242 nM. In addition, the EC50 in assay [2] amounted to 481 nM; in assay [4], 10 nM. Besides, the results for the Ki in assay [3] and in assay [6] were 2.49 nM and 66.4 nM, respectively.

`COc1ccc2oc(-c3ccccc3)c(CCNC(=O)c3ccco3)c2c1`: the inhibition constant (Ki) is 1.7 nM in assay [3] and 12.9 nM in assay [6].

Consider `CCCCCOc1ccc2oc(Cc3ccccc3)c(CCNC(C)=O)c2c1`, for which the inhibition constant (Ki) was 9.64 nM in assay [3] and 42.7 nM in assay [6].

For `COc1cccc(Cc2oc3ccccc3c2CCNC(C)=O)c1`, the figures for the inhibition constant (Ki) in assay [3] and in assay [6] were 18.6 nM and 229 nM, respectively.

In the case of `COc1ccc2oc(Cc3cccc(F)c3)c(CCNC(C)=O)c2c1`, the inhibition constant Ki in assay [3] stood at 0.23 nM; in assay [6] it was 0.75 nM.

Regarding `C=CC(=O)NCCc1c(Cc2ccccc2)oc2ccc(OC)cc12`, the results for the Ki in assay [3] and in assay [6] were 0.69 nM and 53.7 nM, respectively.

As to `COc1ccc2oc(CCCc3ccccc3)c(CCNC(C)=O)c2c1`, the inhibitory constant (Ki) in assay [3] turned out to be 1.52 nM; in assay [6], 31.5 nM.

Take `COc1ccc2oc(Cc3cccnc3)c(CCNC(C)=O)c2c1`: the inhibitory constant (Ki) in assay [3] is 3.53 nM; in assay [6], 29 nM.

Turning to `CNC(=O)NCCc1c(-c2ccccc2)oc2ccc(OC)cc12`, the inhibition constant Ki in assay [3] and in assay [6] was 0.04 nM each time.

With `C/C=C/C(=O)NCCc1c(-c2ccccc2)oc2ccc(OC)cc12`, the Ki was 0.21 nM in assay [3] and 1.01 nM in assay [6].

Regarding `CCCCCCOc1ccc2oc(Cc3ccccc3)c(CCNC(C)=O)c2c1`, the results for the Ki in assay [3] and in assay [6] were 3.21 nM and 8.2 nM, respectively.

For `C=CC(=O)NCCc1c(-c2ccccc2)oc2ccc(OC)cc12`, the Ki in assay [3] amounted to 0.01 nM; in assay [6], 0.02 nM.

As to `COc1ccc2oc(Cc3ccccc3OC)c(CCNC(C)=O)c2c1`, the Kb in assay [1] came to 0.88 nM; in assay [5], 26 nM. Besides, the values for the EC50 in assay [2] and in assay [4] were > 10000 nM and 0.41 nM, respectively. Besides, the results for the Ki in assay [3] and in assay [6] were 0.34 nM and 14.3 nM, respectively.

With `COc1ccc2oc(Cc3ccccc3)c(CCNC(=O)CI)c2c1`, the inhibitory constant (Ki) is 0.41 nM in assay [3] and 8.67 nM in assay [6].

With `CC(=O)NCCc1c(Cc2ccccc2)oc2ccc(O)cc12`, the inhibition constant Ki in assay [3] came out at 79.9 nM; in assay [6], 569 nM.

Consider `COc1cccc(Cc2oc3ccc(OC)cc3c2CCNC(C)=O)c1`, for which the Kb amounted to 1.65 nM in assay [1] and 26 nM in assay [5]. Moreover, the concentration giving a half-maximal response (EC50) in assay [2] was determined as 37 nM; in assay [4], 0.72 nM. Also, the results for the inhibitory constant (Ki) in assay [3] and in assay [6] were 0.32 nM and 40.6 nM, respectively.

Consider `COc1ccc2oc(Cc3ccccc3)c(CCNC(=O)c3ccco3)c2c1`, for which the Ki in assay [3] was 36.7 nM; in assay [6], 698 nM.

For `CCCC(=O)NCCc1c(Cc2ccccc2)oc2ccc(OC)cc12`, the Ki stood at 0.2 nM in assay [3] and 3.29 nM in assay [6].

With `CCc1ccc2oc(Cc3cccc(OC)c3)c(CCNC(C)=O)c2c1`, the Kb in assay [1] worked out at 18 nM; in assay [5], 266 nM. Besides, the EC50 in assay [2] is > 10000 nM; in assay [4], 19 nM. Besides, the inhibitory constant (Ki) in assay [3] amounted to 17 nM; in assay [6] it was 288 nM.

For the molecule `CNC(=O)NCCc1c(Cc2ccccc2)oc2ccc(OC)cc12`, the Ki came to 0.35 nM in assay [3] and 5.37 nM in assay [6].

Take `COc1ccc2oc(Cc3cccc(Cl)c3)c(CCNC(C)=O)c2c1`: the values for the inhibitory constant (Ki) in assay [3] and in assay [6] were 0.22 nM and 7.19 nM, respectively.

Regarding `C=CCC(=O)NCCc1c(-c2ccccc2)oc2ccc(OC)cc12`, the inhibition constant Ki in assay [3] amounted to 0.02 nM; in assay [6], 0.01 nM.

For `CC(=O)NCCc1c(Cc2ccccc2)oc2ccccc12`, the antagonist dissociation constant (Kb) is 12 nM in assay [1] and 27 nM in assay [5]. Besides, the half-maximal effective concentration (EC50) in assay [2] and in assay [4] was > 10000 nM each time. Further, the values for the Ki in assay [3] and in assay [6] were 10.6 nM and 155 nM, respectively.

Take `C=CCC(=O)NCCc1c(Cc2cccc(OC)c2)oc2ccc(OC)cc12`: the Kb in assay [1] was found to be 0.24 nM; in assay [5], 57 nM. Moreover, the EC50 turned out to be 138 nM in assay [2] and 0.39 nM in assay [4].

Take `COc1ccc2oc(Cc3c(Cl)cccc3Cl)c(CCNC(C)=O)c2c1`: the Ki in assay [3] was 12.8 nM; in assay [6], 84.5 nM.

Take `C=CC(=O)NCCc1c(Cc2cccc(OC)c2)oc2ccc(OC)cc12`: the figures for the Ki in assay [3] and in assay [6] were 2.76 nM and 55 nM, respectively.

In the case of `COc1ccc2oc(Cc3cc(C(F)(F)F)cc(C(F)(F)F)c3)c(CCNC(C)=O)c2c1`, the Ki amounted to 340 nM in assay [3] and 476 nM in assay [6].

(Values after ChEMBL document CHEMBL1135482 (J Med Chem, 2002).)
